Results pooled from the literature.
Compare with care: the assays were run in different laboratories.
Target: Phosphatidylinositol 3-kinase catalytic subunit type 3 (PIK3C3, Homo sapiens, UniProt Q8NEB9)

| SMILES | test | conditions | remaining binding [%] |
| --- | --- | --- | --- |
| C=CC(=O)N1CCC(C(=O)NCC(=O)N2CCN(c3nc(-c4cnc(N)nc4C(F)F)nc(N4CCOCC4)n3)CC2)CC1 | binding, competition with immobilised ligand | 1 µM | 4.5 |
| O=C(O)[C@@H]1[C@@H](Cn2nnc3ccccc3c2=O)CC[C@H]1C(=O)c1ccc(OCCC2CCOCC2)cc1 | cell-free assay, competition with immobilised ligand | 1 µM | 96 |
| CNC(=O)[C@@H]1CC[C@@H](n2c(-c3ccc4cnccc4c3)nc3ccc(C(=O)NCc4cccc(C(N)=O)c4)cc32)C1 | binding, competition with immobilised ligand | 1 µM | 7.2 |
| O=C(NCCCN1CCOCC1)c1ccc(Nc2nccc(-c3cc4ccccc4s3)n2)cc1 | binding, competition with immobilised ligand | 1 µM | 0.6 |
| Cc1cnn2ncc(-c3ccnc(N(C)C)n3)c2c1 | binding | 1 µM | 87 |
| O=C(NCC1CCOCC1)c1n[nH]cc1NC(=O)c1c(F)cccc1F | binding, competition with immobilised ligand | 1 µM | 97 |
| COc1cnc(Nc2cccc(S(N)(=O)=O)c2)nc1N1CCN(c2ccccc2)CC1 | binding, competition with immobilised ligand | 1 µM | 76 |
| C[C@@H](c1ccc(-n2cnc3c(N)ncnc32)cc1)N1CCc2nn(C)c(Cc3ccccc3)c2C1=O | binding, competition with immobilised ligand | 0.1 µM | 76 |
| O=S(=O)(NC1CCC(c2cc(F)ccc2F)(S(=O)(=O)c2ccc(Cl)cc2)CC1)C(F)(F)F (stereo not drawn) | cell-free assay, competition with immobilised ligand | 1 µM | 100 |
| COc1ccnn2ncc(-c3ccnc(N(C)C)n3)c12 | binding | 1 µM | 96 |
| Nc1ncc2c(n1)-c1c([nH]c3ccc(C#CC4CC4)cc13)CCCC2 | binding, competition with immobilised ligand | 1 µM | 93 |
| C[C@H]1CCN(c2nccc(-c3cnn4ncccc34)n2)C1 | binding | 1 µM | 86 |
| Cc1c(NC(=O)c2cc(C(N)=O)nc3cc(F)ccc23)c(C(F)(F)F)nn1Cc1ccc(C(C)(C)C)cc1 | cell-free assay, competition with immobilised ligand | 1 µM | 100 |
| O=C(c1ccc(Nc2ncc(Cl)c(-c3ccc(Cl)s3)n2)cc1)N1CCC(N2CCCC2)CC1 | binding, competition with immobilised ligand | 1 µM | 54 |
| CN(C)c1nccc(-c2cnc3ncccn23)n1 | binding | 1 µM | 48 |
| CC1=C(C#N)C(c2ccc3c(c2)c(NC(=O)c2ccccc2C)nn3C)C(C#N)=C(C)N1 | cell-free assay, competition with immobilised ligand | 1 µM | 87 |
| CN(c1nccc(-c2cnn3ncccc23)n1)C1CC1 | binding | 1 µM | 100 |
| CN(C)CC#Cc1ccc(OCCCc2sc(N3CCc4cccc(C(=O)Nc5nc6ccccc6s5)c4C3)nc2C(=O)O)c(F)c1 | cell-free assay, competition with immobilised ligand | 1 µM | 100 |
| O=C(c1ccc(Nc2ncc(Cl)c(-c3cc4ccccc4s3)n2)cc1)N1CCC(N2CCCC2)CC1 | binding, competition with immobilised ligand | 1 µM | 53 |
| O=C(O)c1cc(-c2ccc(C3CCNCC3)cc2)c2ccc(-c3ccc(C(F)(F)F)cc3)cc2c1 | cell-free assay, competition with immobilised ligand | 1 µM | 100 |
| N[C@H]1CCN(c2nccc(-c3cnn4ncccc34)n2)C1 | binding | 1 µM | 77 |
